Calls of active or inactive are those of the source.
Experiments:
Format in all cases: cell-based
[1] = biological target: T1, CDK9/cyclin T1 (Homo sapiens) (UniProt O60563+P50750); assay: Inhibition of CDK9/Cyclin T1 in human B cell transfected with EBV assessed as reduction in RNA pol II C-terminal domain phosphorylation on serine 5 at +48 distal EBV genome region at 500 nM incubated for 2 hrs in presence of beta-estradiol by CHIP assay
[2] = biological target: T1, CDK9/cyclin T1 (Homo sapiens); assay: Inhibition of CDK9/Cyclin T1 in human Mutu-3 cells assessed as reduction in H4 histone acetylation at +2238 distal EBV genome region at 500 nM incubated for 2 hrs by CHIP assay
[3] = biological target: T1, CDK9/cyclin T1 (Homo sapiens); assay: Inhibition of CDK9/Cyclin T1 in human B cell transfected with EBV assessed as reduction in RNA pol II C-terminal domain phosphorylation on serine 5 at -208 distal EBV genome region at 500 nM incubated for 2 hrs in presence of beta-estradiol by CHIP assay
[4] = biological target: T1, CDK9/cyclin T1 (Homo sapiens); assay: Inhibition of CDK9/Cyclin T1 in human Mutu-3 cells assessed as reduction in H3 histone acetylation at +34 distal EBV genome region at 500 nM incubated for 2 hrs by CHIP assay
[5] = biological target: T1, CDK9/cyclin T1 (Homo sapiens); assay: Inhibition of CDK9/Cyclin T1 in human Mutu-3 cells assessed as reduction in RNA pol II C-terminal domain phosphorylation on serine 5 at +38828 distal EBV genome region at 500 nM incubated for 2 hrs by CHIP assay
[6] = biological target: T1, CDK9/cyclin T1 (Homo sapiens); assay: Inhibition of CDK9/Cyclin T1 in human Mutu-3 cells assessed as reduction in H3 histone acetylation at +2238 distal EBV genome region at 500 nM incubated for 2 hrs by CHIP assay
[7] = biological target: T1, CDK9/cyclin T1 (Homo sapiens); assay: Inhibition of CDK9/Cyclin T1 in human Mutu-3 cells assessed as reduction in RNA pol II C-terminal domain phosphorylation on serine 5 at +38667 distal EBV genome region at 500 nM incubated for 2 hrs by CHIP assay
[8] = biological target: T1, CDK9/cyclin T1 (Homo sapiens); assay: Inhibition of CDK9/Cyclin T1 in human B cell transfected with EBV assessed as reduction in RNA pol II C-terminal domain phosphorylation on serine 5 at +30896 distal EBV genome region at 500 nM incubated for 2 hrs in presence of beta-estradiol by CHIP assay
[9] = biological target: T1, CDK9/cyclin T1 (Homo sapiens); assay: Inhibition of CDK9/Cyclin T1 in human Mutu-3 cells assessed as reduction in BRD4 at -317 distal EBV genome region at 500 nM incubated for 2 hrs by CHIP assay
[10] = biological target: T1, CDK9/cyclin T1 (Homo sapiens); assay: Inhibition of CDK9/Cyclin T1 in human Mutu-3 cells assessed as decrease in Cp-initiated EBNA 2 transcription at 25 to 50 uM incubated for 24 hrs by Q-PCR analysis; conditions: dose 25-50 µM
Summary of the method: (§1)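 Mutu III cells seeded at 5×10^5 cells/ml and given DRB or flavopiridol at the stated concentrations, with DMSO as control, for 24 hrs. cDNA was made from 10^5 cells with a cells-to-Ct SYBR kit. Q-PCR used cDNA-specific EBNA 2, EBNA 1 (YUK) or LMP1 primers, with actin as endogenous control, and was analysed by relative quantification (ddCt) against 24 hr control samples.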

[11] = biological target: T1, CDK9/cyclin T1 (Homo sapiens); assay: Inhibition of CDK9/Cyclin T1 in human Mutu-3 cells assessed as effect on cp-pre-initiation complex assembly at +38828 distal EBV genome region at 500 nM incubated for 2 hrs by CHIP assay
[12] = biological target: T1, CDK9/cyclin T1 (Homo sapiens); assay: Inhibition of CDK9/Cyclin T1 in human Mutu-3 cells assessed as reduction in H3 histone acetylation at +1564 distal EBV genome region at 500 nM incubated for 2 hrs by CHIP assay
[13] = biological target: T1, CDK9/cyclin T1 (Homo sapiens); assay: Inhibition of CDK9/Cyclin T1 in human Mutu-3 cells assessed as effect on cp-pre-initiation complex assembly at +48 distal EBV genome region at 500 nM incubated for 2 hrs by CHIP assay
[14] = biological target: T1, CDK9/cyclin T1 (Homo sapiens); assay: Inhibition of CDK9/Cyclin T1 in human Mutu-3 cells assessed as reduction in H4 histone acetylation at +574 distal EBV genome region at 500 nM incubated for 2 hrs by CHIP assay
[15] = biological target: T1, CDK9/cyclin T1 (Homo sapiens); assay: Inhibition of CDK9/Cyclin T1 in human Mutu-3 cells assessed as reduction in RNA pol II C-terminal domain phosphorylation on serine 5 at -208 distal EBV genome region at 500 nM incubated for 2 hrs by CHIP assay
[16] = biological target: T1, CDK9/cyclin T1 (Homo sapiens); assay: Inhibition of CDK9/Cyclin T1 in human Mutu-3 cells assessed as reduction in H4 histone acetylation at +1564 distal EBV genome region at 500 nM incubated for 2 hrs by CHIP assay
[17] = biological target: T1, CDK9/cyclin T1 (Homo sapiens); assay: Inhibition of CDK9/Cyclin T1 in human B cell transfected with EBV assessed as reduction in RNA pol II C-terminal domain phosphorylation on serine 5 at +75615 distal EBV genome region at 500 nM incubated for 2 hrs in presence of beta-estradiol by CHIP assay
[18] = biological target: T1, CDK9/cyclin T1 (Homo sapiens); assay: Inhibition of CDK9/Cyclin T1 in human B cell transfected with EBV assessed as reduction in RNA pol II C-terminal domain phosphorylation on serine 5 at +40493 distal EBV genome region at 500 nM incubated for 2 hrs in presence of beta-estradiol by CHIP assay
[19] = biological target: T1, CDK9/cyclin T1 (Homo sapiens); assay: Inhibition of CDK9/Cyclin T1 in human B cell transfected with EBV assessed as reduction in RNA pol II C-terminal domain phosphorylation on serine 5 at +295 distal EBV genome region at 500 nM incubated for 2 hrs in presence of beta-estradiol by CHIP assay
[20] = biological target: T1, CDK9/cyclin T1 (Homo sapiens); assay: Inhibition of CDK9/Cyclin T1 in human Mutu-3 cells assessed as decrease in Cp-initiated LMP1 transcription at 25 to 50 uM incubated for 24 hrs by Q-PCR analysis; conditions: dose 25-50 µM; summary of the method: as §1
[21] = biological target: T1, CDK9/cyclin T1 (Homo sapiens); assay: Inhibition of CDK9/Cyclin T1 in human Mutu-3 cells assessed as increase in fold change pTEFb/Brd4 complex
[22] = biological target: T1, CDK9/cyclin T1 (Homo sapiens); assay: Inhibition of CDK9/Cyclin T1 in human Mutu-3 cells assessed as reduction in BRD4 at +34 distal EBV genome region at 500 nM incubated for 2 hrs by CHIP assay
[23] = biological target: T1, CDK9/cyclin T1 (Homo sapiens); assay: Inhibition of CDK9/Cyclin T1 in human Mutu-3 cells assessed as effect on cp-pre-initiation complex assembly at +38667 distal EBV genome region at 500 nM incubated for 2 hrs by CHIP assay
[24] = biological target: T1, CDK9/cyclin T1 (Homo sapiens); assay: Inhibition of CDK9/Cyclin T1 in human Mutu-3 cells assessed as effect on cp-pre-initiation complex assembly at +295 distal EBV genome region at 500 nM incubated for 2 hrs by CHIP assay
[25] = biological target: T1, CDK9/cyclin T1 (Homo sapiens); assay: Inhibition of CDK9/Cyclin T1 in human Mutu-3 cells assessed as reduction in H4 histone acetylation at -317 distal EBV genome region at 500 nM incubated for 2 hrs by CHIP assay
[26] = biological target: T1, CDK9/cyclin T1 (Homo sapiens); assay: Inhibition of CDK9/Cyclin T1 in human Mutu-3 cells assessed as reduction in RNA pol II C-terminal domain phosphorylation on serine 5 at +48 distal EBV genome region at 500 nM incubated for 2 hrs by CHIP assay
[27] = biological target: T1, CDK9/cyclin T1 (Homo sapiens); assay: Inhibition of CDK9/Cyclin T1 in human Mutu-3 cells assessed as effect on cp-pre-initiation complex assembly at +30896 distal EBV genome region at 500 nM incubated for 2 hrs by CHIP assay
[28] = biological target: T1, CDK9/cyclin T1 (Homo sapiens); assay: Inhibition of CDK9/Cyclin T1 in human Mutu-3 cells assessed as reduction in H3 histone acetylation at +574 distal EBV genome region at 500 nM incubated for 2 hrs by CHIP assay
[29] = biological target: T1, CDK9/cyclin T1 (Homo sapiens); assay: Inhibition of CDK9/Cyclin T1 in human Mutu-3 cells assessed as reduction in BRD4 at +2238 distal EBV genome region at 500 nM incubated for 2 hrs by CHIP assay
[30] = biological target: T1, CDK9/cyclin T1 (Homo sapiens); assay: Inhibition of CDK9/Cyclin T1 in human Mutu-3 cells assessed as effect on cp-pre-initiation complex assembly at -208 distal EBV genome region at 500 nM incubated for 2 hrs by CHIP assay
[31] = biological target: T1, CDK9/cyclin T1 (Homo sapiens); assay: Inhibition of CDK9/Cyclin T1 in human B cell transfected with EBV assessed as reduction in RNA pol II C-terminal domain phosphorylation on serine 5 at +50024 distal EBV genome region at 500 nM incubated for 2 hrs in presence of beta-estradiol by CHIP assay
[32] = biological target: T1, CDK9/cyclin T1 (Homo sapiens); assay: Inhibition of CDK9/Cyclin T1 in human Mutu-3 cells assessed as reduction in BRD4 at +574 distal EBV genome region at 500 nM incubated for 2 hrs by CHIP assay
[33] = biological target: T1, CDK9/cyclin T1 (Homo sapiens); assay: Inhibition of CDK9/Cyclin T1 in human Mutu-3 cells assessed as reduction in RNA pol II C-terminal domain phosphorylation on serine 5 at +295 distal EBV genome region at 500 nM incubated for 2 hrs by CHIP assay
[34] = biological target: T1, CDK9/cyclin T1 (Homo sapiens); assay: Inhibition of CDK9/Cyclin T1 in human Mutu-3 cells assessed as decrease in Cp-initiated EBNA 1 transcription at 25 to 50 uM incubated for 24 hrs by Q-PCR analysis; conditions: dose 25-50 µM; summary of the method: as §1
[35] = biological target: T1, CDK9/cyclin T1 (Homo sapiens); assay: Inhibition of CDK9/Cyclin T1 in human HeLa cells stably transfected Flag-tagged CDK9 assessed as increase in fold change pTEFb/Brd4 complex at 1 mM by western analysis
[36] = biological target: T1, CDK9/cyclin T1 (Homo sapiens); assay: Inhibition of CDK9/Cyclin T1 in human Mutu-3 cells assessed as reduction in RNA pol II C-terminal domain phosphorylation on serine 5 at W repeat EBV genome region at 500 nM incubated for 2 hrs by CHIP assay
[37] = biological target: T1, CDK9/cyclin T1 (Homo sapiens); assay: Inhibition of CDK9/Cyclin T1 in human Mutu-3 cells assessed as reduction in RNA pol II C-terminal domain phosphorylation on serine 5 at +30896 distal EBV genome region at 500 nM incubated for 2 hrs by CHIP assay
[38] = biological target: T1, CDK9/cyclin T1 (Homo sapiens); assay: Inhibition of CDK9/Cyclin T1 in human Mutu-3 cells assessed as reduction in BRD4 at +1564 distal EBV genome region at 500 nM incubated for 2 hrs by CHIP assay
[39] = biological target: T1, CDK9/cyclin T1 (Homo sapiens); assay: Inhibition of CDK9/Cyclin T1 in human Mutu-3 cells assessed as reduction in H3 histone acetylation at -317 distal EBV genome region at 500 nM incubated for 2 hrs by CHIP assay
[40] = biological target: T1, CDK9/cyclin T1 (Homo sapiens); assay: Inhibition of CDK9/Cyclin T1 in human B cell transfected with EBV assessed as reduction in RNA pol II C-terminal domain phosphorylation on serine 5 at +59014 distal EBV genome region at 500 nM incubated for 2 hrs in presence of beta-estradiol by CHIP assay
[41] = biological target: T1, CDK9/cyclin T1 (Homo sapiens); assay: Inhibition of CDK9/Cyclin T1 in human Mutu-3 cells assessed as reduction in H4 histone acetylation at +34 distal EBV genome region at 500 nM incubated for 2 hrs by CHIP assay

OC[C@H]1O[C@@H](n2cnc3cc(Cl)c(Cl)cc32)[C@H](O)[C@@H]1O
active: inhibition [1] | inhibition [2] | inhibition [3] | inhibition [4] | inhibition [5] | inhibition [6] | inhibition [7] | inhibition [8] | inhibition [9] | inhibition [10] | inhibition [12] | inhibition [14] | inhibition [15] | inhibition [16] | inhibition [17] | inhibition [18] | inhibition [19] | inhibition [22] | inhibition [25] | inhibition [26] | inhibition [28] | inhibition [29] | inhibition [31] | inhibition [32] | inhibition [33] | inhibition [34] | inhibition [36] | inhibition [37] | inhibition [38] | inhibition [39] | inhibition [40] | inhibition [41]
2: fold change (FC) [21] | fold change (FC) [35]
inactive: inhibition [11] | inhibition [13] | inhibition [20] | inhibition [23] | inhibition [24] | inhibition [27] | inhibition [30]
